Source: ChEMBL document CHEMBL4725498, “Synthesis and Biological Evaluations of Electrophilic Steroids Inspired by the Taccalonolides” (ACS Med Chem Lett, 2020)
The source made the active and inactive calls. The rule behind the calls is not given here.

Assays:
HeLa [1] = test: Cytotoxicity against human HeLa cells assessed as reduction in cell viability measured after 48 hrs by sulforhodamine B assay; type: functional; details: read-out: LC50 (the source's name)
Procedure, shortened: (§1)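 HeLa cells exposed to compound for 48 h, then growth measured by sulforhodamine B (SRB) staining. GI50 (50% growth inhibition), TGI (total growth inhibition) and LC50 (50% cytotoxicity) were read from concentration–response data. Values are average ± SEM, n = 3–5.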

HeLa [2] = test: Antiproliferative activity against human HeLa cells assessed as growth inhibition measured after 48 hrs by sulforhodamine B assay; type: functional; procedure, shortened: as §1
BT-549 = test: Cytotoxicity against human BT-549 cells assessed as reduction in cell viability measured after 48 hrs by sulforhodamine B assay; type: functional; details: read-out: LC50 (the source's name)
Procedure, shortened: (§2)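 Breast lines were tested in a 48 h SRB assay: four molecularly diverse triple-negative lines plus nontumorigenic MCF 10A, with MCF 10A tested up to 50 μM. LC50 values came from concentration–response curves. Complete cytotoxicity was taken as the concentration giving full cell kill after 48 h incubation.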

HCC1937 = test: Cytotoxicity against human HCC1937 cells assessed as reduction in cell viability measured after 48 hrs by sulforhodamine B assay; type: functional; details: read-out: LC50 (the source's name); procedure, shortened: as §2
MDA-MB-231 = test: Cytotoxicity against human MDA-MB-231 cells assessed as reduction in cell viability measured after 48 hrs by sulforhodamine B assay; type: functional; procedure, shortened: as §2
Sus scrofa = species: Sus scrofa; test: Inhibition of porcine brain tubulin polymerization assessed as reduction in rate and extent of tubulin polymerization at 20 uM by turbidimetric assay
Procedure, shortened: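 Purified porcine brain tubulin (20 μM) was incubated with 20 μM compound or DMSO vehicle. Polymerization was monitored turbidimetrically after shift to 37 °C.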

MDA-MB-453 = test: Cytotoxicity against human MDA-MB-453 cells assessed as reduction in cell viability measured after 48 hrs by sulforhodamine B assay; type: functional; procedure, shortened: as §2
OVCAR-5 = test: Antiproliferative activity against human OVCAR-5 cells assessed as reduction in cell growth at 0.01 to 10 uM incubated for 48 hrs by SRB assay; type: functional, cell-based; details: dose microM 0.01-10, time 48.0 hrs
ES2 = test: Antiproliferative activity against human ES-2 cells assessed as reduction in cell growth at 0.01 to 10 uM incubated for 48 hrs by SRB assay; type: functional, cell-based; details: dose microM 0.01-10, time 48.0 hrs
[3] = Selectivity ratio of antiproliferative activity against human SKOV3-M6/6 cells transfected with MDR1 to antiproliferative activity against human SKOV3 cells measured after 48 hrs by sulforhodamine B assay; type: functional
SK-OV-3 [4] = test: Antiproliferative activity against human SKOV3 cells assessed as reduction in cell growth at 0.01 to 10 uM incubated for 48 hrs by SRB assay; type: functional, cell-based; details: dose microM 0.01-10, time 48.0 hrs
Tubulin (Homo sapiens) = Tubulin (Homo sapiens) (UniProt P68371+Q9H4B7+P0DPH7+P68366+Q13509+Q71U36+P04350+Q3ZCM7+P07437+P68363+Q9BQE3+Q6PEY2+Q13885+Q9BVA1+Q9BUF5); test: Induction of microtubule stabilization in human BT-549 cells assessed as bundling of microtubule network at 1 microM incubated for 6 hrs by indirect immunofluorescence assay; type: cell-based
Procedure, shortened: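 BT-549 cells were treated for 6 h with compound or DMSO vehicle. Microtubules were then visualised by immunofluorescence with a β-tubulin antibody, scoring microtubule loss or bundling.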

SK-OV-3 [5] = test: Antiproliferative activity against human SKOV3-M6/6 cells assessed as reduction in cell growth at 0.01 to 10 uM incubated for 48 hrs by SRB assay; type: functional, cell-based; details: dose microM 0.01-10, time 48.0 hrs
[6] = Selectivity index, ratio of LC50 for human HeLa cells to LC50 for human HCC1937 cells measured after 48 hrs by sulforhodamine B assay; type: functional

Row | Compound | CC50 (HeLa [1]) [nM] | GI50 (HeLa [2]) [nM] | TGI (HeLa [2]) [nM] | also measured
1 | C[C@]12CC=CC[C@@H]1[C@@H](O)C[C@H]1[C@@H]3[C@@H]4O[C@@H]4C(=O)[C@@]3(C)CC[C@@H]12 | 1320 | 710 | 930 | –
2 | C[C@]12C[C@H]3O[C@H]3C[C@@H]1CC[C@@H]1[C@@H]2CC[C@]2(C)C=CC(=O)[C@@H]12 | 18200 | 9200 | 12800 | –
3 | Cc1ccc(S(=O)(=O)N2[C@@H]3C[C@@]4(C)[C@@H](CC[C@H]5[C@@H]6[C@@H]7O[C@@H]7C(=O)[C@@]6(C)CC[C@@H]54)C[C@@H]32)cc1 (some centres not stated) | 660 | 450 | 540 | CC50 (BT-549): 260 nM; CC50 (HCC1937): 760 nM; LC50 (concentration killing 50% of cells) (MDA-MB-231): 470 nM; inhibition (Sus scrofa): inactive; LC50 (concentration killing 50% of cells) (MDA-MB-453): 350 nM
4 | C[C@]12C[C@H]3O[C@H]3C[C@@H]1CC[C@@H]1[C@@H]2CC[C@]2(C)[C@@H]3O[C@@H]3C[C@@H]12 | > 50000 | > 50000 | > 50000 | –
5 | CO[C@@H]1CC(=O)[C@@]2(C)CC[C@H]3[C@@H](CC(=O)[C@H]4CC=CC[C@@]43C)[C@H]12 | > 50000 | 19400 | 35500 | –
6 | C[C@]12C[C@@H]3N[C@@H]3C[C@@H]1CC[C@H]1[C@@H]3[C@@H]4O[C@@H]4C(=O)[C@@]3(C)CC[C@@H]12 | 1420 | 470 | 750 | –
7 | CO[C@@H]1CC(=O)[C@@]2(C)CC[C@H]3[C@@H](C[C@H](O)[C@H]4CC=CC[C@@]43C)[C@H]12 | 48100 | 17500 | 30100 | –
8 | CC(=O)O[C@H]1C(=O)[C@@]2(C)[C@H]([C@H](OC(=O)c3ccccc3)[C@]3(O)C[C@H](OC(=O)[C@H](O)[C@@H](NC(=O)c4ccccc4)c4ccccc4)C(C)=C1C3(C)C)[C@]1(OC(C)=O)CO[C@@H]1C[C@@H]2O [PACLITAXEL] | – | – | – | Activity (OVCAR-5): Active; Activity (ES2): Active; Ratio [3]: 25; Activity (SK-OV-3 [4]): Active; Activity (Tubulin (Homo sapiens)): Active; Activity (SK-OV-3 [5]): Active
9 | C[C@]12CC=CC[C@@H]1C(=O)C[C@@H]1[C@@H]2CC[C@]2(C)C(=O)C=C[C@@H]12 | 1290 | 760 | 980 | –
10 | C[C@]12C[C@H]3O[C@H]3C[C@@H]1CC[C@@H]1[C@@H]2CC[C@]2(C)C(=O)C=C[C@@H]12 | 860 | 310 | 510 | CC50 (BT-549): 450 nM; CC50 (HCC1937): 1780 nM; CC50 (MDA-MB-231; read-out: LC50 (the source's name)): 1580 nM; inhibition (Sus scrofa): Active
11 | CO[C@@H]1CC(=O)[C@@]2(C)CC[C@H]3[C@@H](CC(=O)[C@H]4C[C@@H]5O[C@@H]5C[C@@]43C)[C@H]12 | > 50000 | > 50000 | > 50000 | –
12 | CO[C@@H]1CC(=O)[C@@]2(C)CC[C@H]3[C@@H](C[C@H](O)[C@H]4C[C@@H]5O[C@@H]5C[C@@]43C)[C@H]12 | > 50000 | > 50000 | > 50000 | –
13 | C[C@]12CCC(=O)C[C@@H]1CC[C@@H]1[C@@H]2CC[C@]2(C)C(=O)C=C[C@@H]12 | 1270 | 380 | 750 | –
14 | C[C@]12CC[C@H]3[C@@H](CC[C@H]4C[C@@H]5O[C@@H]5C[C@@]43C)[C@@H]1[C@H](O)[C@H]1O[C@H]12 | > 50000 | > 50000 | > 50000 | –
15 | C[C@]12C[C@H]3O[C@H]3C[C@@H]1CC[C@@H]1[C@@H]2CC[C@]2(C)C(=O)CC[C@@H]12 | 43400 | 19200 | 29800 | –
16 | C[C@]12C[C@H]3O[C@H]3C[C@@H]1CC[C@H]1[C@@H]3[C@@H]4O[C@@H]4C(=O)O[C@@]3(C)CC[C@@H]12 | > 50000 | 28200 | > 50000 | –
17 | C[C@]12CC=CC[C@@H]1C(=O)C[C@H]1[C@@H]3[C@@H]4O[C@@H]4C(=O)[C@@]3(C)CC[C@@H]12 | 1570 | 820 | 1090 | –
18 | C[C@]12C[C@H]3O[C@H]3C[C@@H]1C(=O)C[C@@H]1[C@@H]2CC[C@]2(C)C(=O)C=C[C@@H]12 | 2040 | 760 | 1280 | inhibition (Sus scrofa): Active
19 | CC(C)(C)OC(=O)N1[C@@H]2C[C@@]3(C)[C@@H](CC[C@H]4[C@@H]5[C@@H]6O[C@@H]6C(=O)[C@@]5(C)CC[C@@H]43)C[C@@H]21 | 730 | 640 | 680 | –
20 | C[C@]12C[C@H]3O[C@H]3C[C@@H]1[C@@H](O)C[C@H]1[C@@H]3[C@@H]4O[C@@H]4C(=O)[C@@]3(C)CC[C@@H]12 | 3290 | 2010 | 2500 | –
21 | C[C@]12C[C@H]3O[C@H]3C[C@@H]1C(=O)C[C@H]1[C@@H]3[C@@H]4O[C@@H]4C(=O)[C@@]3(C)CC[C@@H]12 | 3700 | 2060 | 2660 | –
22 | C[C@]12CC=CC[C@@H]1CC[C@H]1[C@@H]3[C@@H]4O[C@@H]4C(=O)[C@@]3(C)CC[C@@H]12 | 1480 | 700 | 1000 | –
23 | C[C@]12CCC(=O)C[C@@H]1CC[C@H]1[C@@H]3[C@@H]4O[C@@H]4C(=O)[C@@]3(C)CC[C@@H]12 | 1900 | 1000 | 1400 | CC50 (BT-549): 1340 nM; CC50 (HCC1937): 700 nM; LC50 (concentration killing 50% of cells) (MDA-MB-231): 1230 nM; LC50 (concentration killing 50% of cells) (MDA-MB-453): 1010 nM; RatioLC50 [6]: 2
24 | C[C@]12CC=CC[C@@H]1[C@@H](O)C[C@@H]1[C@@H]2CC[C@]2(C)C(=O)C=C[C@@H]12 | 700 | 277 | 410 | –
25 | C[C@]12C[C@H]3O[C@H]3C[C@@H]1[C@@H](O)C[C@@H]1[C@@H]2CC[C@]2(C)C(=O)C=C[C@@H]12 | 2370 | 1180 | 1620 | inhibition (Sus scrofa): Active
26 | C[C@]12CC[C@H](O)C[C@@H]1CC[C@H]1[C@@H]3[C@@H]4O[C@@H]4C(=O)[C@@]3(C)CC[C@@H]12 | 2200 | 1300 | 1800 | CC50 (BT-549): 1430 nM; CC50 (HCC1937): 820 nM; LC50 (concentration killing 50% of cells) (MDA-MB-231): 1400 nM; LC50 (concentration killing 50% of cells) (MDA-MB-453): 1080 nM; RatioLC50 [6]: 2
27 | CC(=O)O[C@H]1[C@H]2[C@H]([C@@H]3[C@@H](O)[C@@H]4[C@H]([C@H](C)[C@H]5O[C@]56OC(=O)[C@@](C)(O)[C@]46C)[C@@]3(C)[C@H]1OC(C)=O)[C@@H](O)C(=O)[C@H]1C[C@@H]3O[C@@H]3[C@H](OC(C)=O)[C@]21C | – | – | – | Activity (OVCAR-5): Active; Activity (ES2): Active; Activity (SK-OV-3 [4]): Active; Activity (SK-OV-3 [5]): Active
28 | C[C@]12C[C@H]3O[C@H]3C[C@@H]1CC[C@@H]1[C@@H]2CC[C@]2(C)[C@@H]3O[C@@H]3C(=O)[C@@H]12 | > 50000 | 34700 | > 50000 | –
29 | C[C@]12CC[C@H](O)C[C@@H]1CC[C@@H]1[C@@H]2CC[C@]2(C)C(=O)C=C[C@@H]12 | 1180 | 420 | 770 | –
